Assay results published in article PMC6997517 (EBioMedicine, 2020).

How the values were obtained:
[1] = tested on: TLR4 (HEK-Blue™ hTLR4 cells); assay: SEAP activity assay; assay type: cell-based, human; settings: LPS-stimulated; absorbance at 620 nm; n ≥ 3
In short: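 Seeded at 2 × 10^5/well (24-well) and grown overnight, then treated with a range of test-compound concentrations with or without LPS. Supernatants heat-treated at 65 °C for 10 min. SEAP (NF-κB reporter) detected with HEK-Blue detection medium.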

TLR4 [2] = assay: Western blot, LPS-stimulated RAW264.7 cells; assay type: cell-based, murine
In short: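 Total protein extracted with M-PER reagent and quantified by BCA. Membranes incubated with primary antibodies overnight at 4 °C, washed in PBS/0·1% Tween 20, then HRP-conjugated secondary (1:1000) for 2 h. Bands detected by enhanced chemiluminescence, with β-actin as loading reference.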

[3] = tested on: TLR4-mediated NLRP3 inflammasome; assay: NLRP3 inflammasome activation, IL-1β secretion, LPS-primed THP-1 cells; assay type: cell-based, human; settings: THP-1 primed with LPS, activated with Nigericin; n ≥ 3
[4] = tested on: TNFR-mediated NLRP3 inflammasome; assay: NLRP3 inflammasome activation, IL-1β secretion, TNF-α-primed THP-1 cells; assay type: cell-based; settings: THP-1 primed with recombinant human TNF-α, activated with Nigericin
TLR4 [5] = assay: Immunofluorescence confocal microscopy of p-p65, LPS-stimulated RAW264.7 cells; assay type: cell-based, murine; settings: TIP3 50 μM, 1 h before LPS 100 ng/ml
In short: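 RAW264.7 cells seeded on coverslips (2 × 10^5/well) and grown overnight. Stained with anti-p-p65 (1:1000, 2 h), then Alexa Fluor 546 secondary for 1 h. Nuclei stained with 5 µM Hoechst 33258. Fluorescence intensity quantified by confocal microscopy.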

TLR4 [6] = assay: NO secretion assay, LPS-stimulated RAW264.7 cells; assay type: cell-based, murine; settings: absorbance at 550 nm
In short: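 RAW264.7 cells seeded at 2 × 10^5/well in 96-well format and grown overnight. After treatment with test compound and LPS, nitric oxide in the culture medium was quantified with a colourimetric NO detection kit.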

TLR2/6 = assay: TNF-α secretion, FSL-1-stimulated RAW264.7 cells; assay type: cell-based, murine; settings: TIP3 at 50 μM
In short: (§1)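 RAW264.7 cells seeded at 2 × 10^5/well (96-well) or 5 × 10^5/well (24-well), grown overnight, then treated with test compound. Stimulus: poly(I:C), CpG-ODN (15), FSL-1 (16) or R848 (17). Supernatant cytokines read after 24 h by mouse ELISA kits (IFN-β, IL-6, TNF-α). Cells kept at 37 °C, 5% CO2.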

TLR7/8 = assay: TNF-α secretion, R848; assay type: cell-based, murine; settings: TIP3 at 50 μM
In short: as §1

TLR3 = assay: Cytokine ELISA, poly; assay type: cell-based, murine; settings: 24 h
In short: as §1

TLR4 [7] = assay: Cytokine ELISA, LPS-stimulated THP-1-derived macrophages; assay type: cell-based, human
In short: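 THP-1 cells grown in RPMI 1640 with 10% FBS and differentiated to macrophages with 80 nM PMA for 24 h. Seeded at 2 × 10^5/well (96-well) or 5 × 10^5/well (24-well) and grown overnight. After 24 h of treatment with test compound and LPS, secreted IL-6 and TNF-α in supernatants were quantified by ELISA.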

TLR4 [8] = assay: Cytokine ELISA, LPS-stimulated mBMDMs; assay type: cell-based, mouse; settings: TIP3 1 h, then LPS 24 h
In short: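 Bone marrow flushed from femurs and tibiae of 6–7-week-old C57BL/6J mice, then differentiated with M-CSF (25 ng/ml) for 3–4 days. Cells harvested with trypsin-EDTA and replated; experiments run after 24 h. Cells pretreated with test compound for 1 h, then co-treated with LPS for 24 h. Secreted IL-6 and TNF-α measured by mouse ELISA kits.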

hMNCs = assay: Cell viability, hMNCs; assay type: cell-based, human
CIA mice = assay: Collagen-induced arthritis; assay type: in vivo, mouse (DBA/1 J)
In short: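 Male DBA/1J mice (6–7 weeks, 20–23 g) immunised at tail base with 100 μg chicken type II collagen in an equal volume of complete Freund's adjuvant (day 0), boosted day 20. Groups of n = 7. Test compound (2·5 or 10 nmol/g) or methotrexate (2 mg/kg) in saline given i.p. once daily from day 22. Body weight, paw volume and arthritis index tracked. […] (maximum 16), twice weekly.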

[9] = tested on: mice with IMQ-induced psoriasis-like disease; assay: Imiquimod; assay type: in vivo, mouse (C57BL/6)
In short: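 C57BL/6 mice (6–7 weeks, specific-pathogen-free) given 62·5 mg of 5% imiquimod cream topically for 5 consecutive days; controls left untreated. Test compound (10 or 50 nmol/g) or PBS given daily, and methotrexate (10 μg/g) as reference, all starting 1 day before the cream. Mice killed after 5 days. Back-skin severity scored on a PASI-based scale.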

[10] = tested on: lupus-prone mice (MRL/lpr); assay: SLE model, MRL/lpr mice; assay type: in vivo, mouse (MRL/lpr); settings: 10 nmol/g i.p. daily, 20 days
[11] = PAP-TIP3 10 nmol/g, treatment started from day 35

DYDVCVCH [TIP3]
inhibition of LPS-induced SEAP activity (NF-κB) [1]: hampered the LPS-induced SEAP activity in a dose-dependent manner | ATF3 expression (TLR4 [2]): hindered the LPS-induced expression of activating transcription factor 3 (ATF3) | COX2 expression (TLR4 [2]): represses the LPS-induced extracellular secretion of NO and the expression of iNOS and COX2 in a dose-dependent manner | Iκ-Bα degradation (TLR4 [2]): inhibiting Iκ-Bα degradation | iNOS expression (TLR4 [2]): represses the LPS-induced extracellular secretion of NO and the expression of iNOS and COX2 in a dose-dependent manner | phosphorylation of ERK (TLR4 [2]): inhibiting the phosphorylation of c-Jun N-terminal kinase (JNK), p38 MAPK, extracellular signal–regulated kinase (ERK) | phosphorylation of IRF3 (p-IRF3) (TLR4 [2]): inhibiting Iκ-Bα degradation, and phosphorylation of the p65 subunit of NF-κB, and IRF3 | phosphorylation of JNK (TLR4 [2]): inhibiting the phosphorylation of c-Jun N-terminal kinase (JNK) | phosphorylation of p38 (TLR4 [2]): inhibiting the phosphorylation of c-Jun N-terminal kinase (JNK), p38 MAPK | phosphorylation of p65 subunit of NF-κB (p-p65) (TLR4 [2]): inhibiting Iκ-Bα degradation, and phosphorylation of the p65 subunit of NF-κB | IL-1β secretion [3]: dose-dependently inhibits IL-1β secretion in LPS-primed cells | IL-1β secretion [4]: not in the TNF-α-primed cells | LPS-induced p65 phosphorylation (confocal) (TLR4 [5]): decreased the LPS-induced p65 phosphorylation | LPS-induced extracellular NO secretion (TLR4 [6]): represses the LPS-induced extracellular secretion of NO | TNF-α secretion mediated by TLR2/6 (TLR2/6): somewhat weak inhibition | TNF-α secretion mediated by TLR7, TLR8 (TLR7/8): somewhat weak inhibition | poly(I:C)-induced IFN-α secretion (TLR3): also inhibited | poly(I:C)-induced IFN-β secretion (TLR3): also inhibited | poly(I:C)-induced IL-6 secretion (TLR3): also inhibited | TLR3-mediated TNF-α secretion (TLR3; poly(I:C)): significantly diminished the TLR3-mediated TNF-α secretion in a dose-dependent manner | IL-6 secretion (TLR4 [7]): significant dose-dependent inhibitory effect | TNF-α secretion (TLR4 [7]): significant dose-dependent inhibitory effect | TLR4-mediated IL-6 secretion (TLR4 [8]): suppressed the TLR4-mediated secretion of IL-6 | TLR4-mediated TNF-α secretion (TLR4 [8]): suppressed the TLR4-mediated secretion of IL-6 and TNF-α | cell viability (hMNCs): substantial reproducible outcomes were observed in terms of cell viability | arthritis index, postarthritis phase treatment (CIA mice; [11]): significantly inhibited when compared with the CIA mice | body weight, postarthritis phase treatment (CIA mice; [11]): did not observe any significant change in body weight | paw volume, postarthritis phase treatment (CIA mice; [11]): significantly inhibited when compared with the CIA mice | loss of body weight (CIA mice; TIP3 10 nmol/g or MTX 2 mg/kg, i.p. daily from day 22): not observed | arthritis index (CIA mice; TIP3 10 nmol/g or MTX 2 mg/kg, i.p. daily from day 22, maximal score 16): significantly decreased | relative paw volume (large paw volume) (CIA mice; TIP3 10 nmol/g or MTX 2 mg/kg, i.p. daily from day 22, plethysmometer): TIP3 (10 nmol/g)- and MTX-injected mice did not | induction of RA (arthritic symptoms) (CIA mice; i.p. once a day from day 22, vs CIA mice): significantly attenuated | effect relative to MTX ([9]; TIP3 10 nmol/g vs MTX 10 μg/g): relatively weaker effect than did the MTX-treated group | spleen weight ([9]; TIP3 50 nmol/g i.p.): significantly decreasing the spleen weight (almost to the weight of normal murine spleen) | body weight ([9]; TIP3 50 nmol/g i.p., vs MTX and TIP3 10 nmol/g): underwent a weight loss as compared to the MTX- and TIP3 (10 nmol/g)-treated groups | inflammation severity of back skin ([9]; TIP3 10 or 50 nmol/g daily): reversal of inflammation severity | PASI score ([9]; TIP3 10 or 50 nmol/g i.p.): did not significantly reduce the PASI score starting from day 2 | splenomegaly ([9]; TIP3 10 or 50 nmol/g i.p.): remarkably prevented splenomegaly in a dose-dependent manner | complement C4 [10]: the levels of complement components C4 and C3 were recovered | dsDNA autoantibodies ([10]; ELISA): remained low | serum C3 complement ([10]; ELISA): found to recover | urine albumin ([10]; ELISA): reduced by TIP3 treatment | lymphoid expansion and spleen volume ([10]; vs vehicle): reducing the lymphoid expansion and the spleen volume
